≈ marks a conversion by molar mass, not a printed value.
Key:
[1] = Solubility of compound in water at 20 degC by UV-spectroscopic analysis; assay type: physicochemical
How it was run: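 Suspensions were boiled 5 min, left overnight at 20 °C, and filtered. Filtrates were diluted 10-80-fold in MeOH and read by UV in MeOH/H2O (90% v/v). Concentration came from standard curves of seven concentrations from 10^-3 to 10^-1 mg/mL, using linear regression of two neighbouring points and multiplying by the dilution.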

[2] = target: T1, Adenosine receptor A1 (Rattus norvegicus) (UniProt P25099); assay: Displacement of [3H]CCPA from adenosine receptor A1 in rat brain cortical membranes at 10 uM; assay type: cell membranes; settings: 10 uM
T1 sequence (whole entry): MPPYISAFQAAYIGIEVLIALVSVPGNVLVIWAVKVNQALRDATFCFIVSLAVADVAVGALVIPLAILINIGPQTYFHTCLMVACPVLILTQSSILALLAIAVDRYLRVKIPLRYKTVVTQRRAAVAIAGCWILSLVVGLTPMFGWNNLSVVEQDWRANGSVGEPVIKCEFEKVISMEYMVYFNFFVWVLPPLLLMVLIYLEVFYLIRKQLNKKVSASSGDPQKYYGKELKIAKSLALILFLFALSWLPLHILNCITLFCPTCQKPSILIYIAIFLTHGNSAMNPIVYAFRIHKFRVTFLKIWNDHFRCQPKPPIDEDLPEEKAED
How it was run: (§1)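 Native rat receptors: A1 in brain cortical membranes with [3H]CCPA, A2A in brain striatal membranes, from frozen unstripped rat brains. Compounds were first screened at a single high concentration in three independent experiments. Active compounds then had full inhibition curves over at least 3 orders of magnitude of concentration.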

[3] = target: T2, Adenosine receptor A2b (Homo sapiens) (UniProt P29275); assay: Displacement of [3H]PSB-603 from recombinant human adenosine receptor A2b expressed in CHO cell membranes at 1 uM
T2 sequence (whole entry): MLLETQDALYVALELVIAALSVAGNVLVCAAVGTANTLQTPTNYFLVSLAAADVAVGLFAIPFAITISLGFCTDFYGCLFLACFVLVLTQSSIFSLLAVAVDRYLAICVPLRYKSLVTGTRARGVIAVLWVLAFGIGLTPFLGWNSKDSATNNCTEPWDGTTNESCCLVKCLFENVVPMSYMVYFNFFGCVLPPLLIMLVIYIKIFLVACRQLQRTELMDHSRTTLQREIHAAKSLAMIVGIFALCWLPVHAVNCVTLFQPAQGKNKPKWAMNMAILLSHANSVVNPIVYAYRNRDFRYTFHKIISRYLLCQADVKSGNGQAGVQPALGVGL
How it was run: (§2)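 Membranes came from CHO cells expressing recombinant receptors (human A1, A2A, A2B, A3; rat A2B, A3). Radioligands were [3H]CCPA for A1 and [3H]PSB-11 or [3H]NECA for A3. A single high concentration was screened first, in three experiments for A1/A2A and two for A2B/A3. Full inhibition curves spanning at least 3 log units were run for potent compounds.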

Adenosine receptor A1 [4] = target: T3, Adenosine receptor A1 (Rattus norvegicus, UniProt P25099); assay: Displacement of [3H]CCPA from adenosine receptor A1 in rat brain cortical membranes; assay type: cell membranes
T3 sequence (P25099 whole entry): T1 sequence (whole entry)
How it was run: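 Native rat receptors: A1 in brain cortical membranes with [3H]CCPA, A2A in brain striatal membranes, from frozen unstripped rat brains. Compounds were first screened at a single high concentration in three independent experiments.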

[5] = target: T4, Adenosine receptor A3 (Homo sapiens) (UniProt P0DMS8); assay: Displacement of [3H]PSB11 from recombinant human adenosine receptor A3 expressed in CHO cell membranes at 1 uM; how it was run: as §2
T4 sequence (whole entry): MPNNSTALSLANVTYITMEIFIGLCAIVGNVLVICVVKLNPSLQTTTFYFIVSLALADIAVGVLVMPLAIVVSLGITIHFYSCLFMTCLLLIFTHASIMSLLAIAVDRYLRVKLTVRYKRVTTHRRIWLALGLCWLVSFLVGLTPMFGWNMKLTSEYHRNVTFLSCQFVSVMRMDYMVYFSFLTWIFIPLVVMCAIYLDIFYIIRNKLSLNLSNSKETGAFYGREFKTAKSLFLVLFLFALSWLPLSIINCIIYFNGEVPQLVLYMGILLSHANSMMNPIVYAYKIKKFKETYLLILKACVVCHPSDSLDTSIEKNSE

Adenosine receptor A2a [6] = target: Adenosine receptor A2a (Rattus norvegicus, UniProt P30543); assay: Displacement of [3H]MSX2 from adenosine receptor A2a in rat brain striatal membranes; assay type: cell membranes, Membrane; how it was run: as §1
Sequence of Adenosine receptor A2a (Rattus norvegicus, UniProt P30543) (P30543 whole entry): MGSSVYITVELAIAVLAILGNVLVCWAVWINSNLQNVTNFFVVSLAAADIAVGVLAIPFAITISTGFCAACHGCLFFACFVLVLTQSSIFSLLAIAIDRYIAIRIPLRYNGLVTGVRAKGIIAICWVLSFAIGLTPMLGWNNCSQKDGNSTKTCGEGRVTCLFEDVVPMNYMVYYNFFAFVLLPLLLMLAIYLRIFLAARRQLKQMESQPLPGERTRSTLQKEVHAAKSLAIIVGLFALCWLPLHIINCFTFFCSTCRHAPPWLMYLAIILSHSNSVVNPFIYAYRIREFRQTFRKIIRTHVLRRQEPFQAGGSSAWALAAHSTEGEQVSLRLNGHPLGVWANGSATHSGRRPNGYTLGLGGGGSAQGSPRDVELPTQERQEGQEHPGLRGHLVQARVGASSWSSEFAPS

Adenosine receptor A2b [7] = target: T5, Adenosine receptor A2b (Homo sapiens, UniProt P29275); assay: Displacement of [3H]PSB-603 from recombinant human adenosine receptor A2b expressed in CHO cell membranes
T5 sequence (P29275 whole entry): T2 sequence (whole entry)
How it was run: (§3)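 Membranes came from CHO cells expressing recombinant receptors (human A1, A2A, A2B, A3; rat A2B, A3). Radioligands were [3H]CCPA for A1 and [3H]PSB-11 or [3H]NECA for A3. A single high concentration was screened first, in three experiments for A1/A2A and two for A2B/A3.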

Adenosine receptor A3 [8] = target: T6, Adenosine receptor A3 (Homo sapiens, UniProt P0DMS8); assay: Displacement of [3H]PSB-11 from recombinant human adenosine receptor A3 expressed in CHO cell membranes
T6 sequence (P0DMS8 whole entry): T4 sequence (whole entry)

[9] = target: Adenosine receptor A2a (Rattus norvegicus) (UniProt P30543); assay: Displacement of [3H]MSX2 from Adenosine receptor A2a in rat brain striatal membranes at 1 uM; assay type: cell membranes; settings: Membrane; how it was run: as §1
Sequence of Adenosine receptor A2a (Rattus norvegicus) (P30543 whole entry): as above

Adenosine receptor A3 [10] = target: T7, Adenosine receptor A3 (Rattus norvegicus, UniProt P28647); assay: Displacement of [3H]NECA from recombinant rat adenosine receptor A3 expressed in CHO cell membranes; how it was run: as §3
T7 sequence (P28647 whole entry): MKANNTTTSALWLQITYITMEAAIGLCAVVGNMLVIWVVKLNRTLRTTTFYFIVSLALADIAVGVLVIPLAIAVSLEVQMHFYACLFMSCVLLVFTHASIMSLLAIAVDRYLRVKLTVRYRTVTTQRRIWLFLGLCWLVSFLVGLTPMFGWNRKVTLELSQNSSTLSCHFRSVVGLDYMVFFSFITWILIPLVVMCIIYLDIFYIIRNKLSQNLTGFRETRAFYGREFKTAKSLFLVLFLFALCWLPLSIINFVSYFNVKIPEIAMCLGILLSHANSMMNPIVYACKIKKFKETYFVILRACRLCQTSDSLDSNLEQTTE

Adenosine receptor A2a [11] = target: T8, Adenosine receptor A2a (Homo sapiens, UniProt P29274); assay: Displacement of [3H]MSX2 from recombinant human adenosine receptor A2a expressed in CHO cell membranes; how it was run: as §2
T8 sequence (P29274 whole entry): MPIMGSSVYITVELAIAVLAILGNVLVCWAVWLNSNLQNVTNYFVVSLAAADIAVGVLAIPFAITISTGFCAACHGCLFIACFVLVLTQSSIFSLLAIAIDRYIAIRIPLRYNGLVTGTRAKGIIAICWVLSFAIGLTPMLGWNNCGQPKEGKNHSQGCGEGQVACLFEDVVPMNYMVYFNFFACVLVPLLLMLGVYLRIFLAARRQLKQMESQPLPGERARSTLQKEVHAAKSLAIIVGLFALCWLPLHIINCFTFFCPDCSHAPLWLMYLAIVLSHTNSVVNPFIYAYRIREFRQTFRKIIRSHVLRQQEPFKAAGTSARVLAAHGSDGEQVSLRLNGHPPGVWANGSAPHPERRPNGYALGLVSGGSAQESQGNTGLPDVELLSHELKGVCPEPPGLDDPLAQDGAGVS

[12] = target: T9, Adenosine receptor A3 (Rattus norvegicus) (UniProt P28647); assay: Displacement of [3H]NECA from recombinant rat adenosine receptor A3 expressed in CHO cell membranes at 1 uM; how it was run: as §2
T9 sequence (whole entry): T7 sequence (P28647 whole entry)

[13] = target: T1, Adenosine receptor A1 (Rattus norvegicus); assay: Displacement of [3H]CCPA from adenosine receptor A1 in rat brain cortical membranes at 1 uM; assay type: cell membranes; how it was run: as §1
Adenosine receptor A2b [14] = target: T10, Adenosine receptor A2b (Rattus norvegicus, UniProt P29276); assay: Displacement of [3H]PSB-603 from recombinant rat adenosine receptor A2b expressed in CHO cell membranes; how it was run: as §3
T10 sequence (P29276 whole entry): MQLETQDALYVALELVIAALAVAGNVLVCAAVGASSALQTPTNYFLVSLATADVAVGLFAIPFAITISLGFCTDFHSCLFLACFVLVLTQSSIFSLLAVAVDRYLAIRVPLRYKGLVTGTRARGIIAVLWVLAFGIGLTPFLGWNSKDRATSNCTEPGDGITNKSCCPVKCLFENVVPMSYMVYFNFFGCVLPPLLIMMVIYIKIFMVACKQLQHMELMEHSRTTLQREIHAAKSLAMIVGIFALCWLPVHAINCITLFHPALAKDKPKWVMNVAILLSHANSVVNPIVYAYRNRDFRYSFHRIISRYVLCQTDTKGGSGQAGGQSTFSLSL

Adenosine receptor A1 [15] = target: T11, Adenosine receptor A1 (Homo sapiens, UniProt P30542); assay: Displacement of [3H]CCPA from recombinant human adenosine receptor A1 expressed in CHO cell membranes; how it was run: as §2
T11 sequence (P30542 whole entry): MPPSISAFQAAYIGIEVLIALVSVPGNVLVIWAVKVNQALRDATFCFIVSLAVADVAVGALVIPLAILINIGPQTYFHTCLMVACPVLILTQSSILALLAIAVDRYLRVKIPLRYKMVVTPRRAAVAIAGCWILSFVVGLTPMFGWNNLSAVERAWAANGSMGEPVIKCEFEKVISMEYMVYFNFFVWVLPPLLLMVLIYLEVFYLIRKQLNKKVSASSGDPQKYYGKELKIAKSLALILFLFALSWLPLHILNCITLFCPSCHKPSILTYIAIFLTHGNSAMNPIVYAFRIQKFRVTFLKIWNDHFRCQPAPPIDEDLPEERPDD

[16] = target: T12, Adenosine receptor A1 (Homo sapiens) (UniProt P30542); assay: Displacement of [3H]CCPA from recombinant human adenosine receptor A1 expressed in CHO cell membranes at 1 uM; how it was run: as §2
T12 sequence (whole entry): T11 sequence (P30542 whole entry)

Adenosine receptor A2a [17] = target: T8, Adenosine receptor A2a; assay: Displacement of [3H]MSX2 from recombinant human adenosine receptor A2a expressed in CHO cell membranes at 1 uM; how it was run: as §2
[18] = target: T13, Adenosine receptor A2b (Rattus norvegicus) (UniProt P29276); assay: Displacement of [3H]PSB-603 from recombinant rat adenosine receptor A2b expressed in CHO cell membranes at 1 uM; how it was run: as §2
T13 sequence (whole entry): T10 sequence (P29276 whole entry)

Row | Compound | solubility [1] | inhibition [2] | inhibition [3] | Ki (Adenosine receptor A1 [4]) | inhibition [5] | Ki (Adenosine receptor A2a [6]) | Ki (Adenosine receptor A2b [7]) | Ki (Adenosine receptor A3 [8]) | inhibition [9] | Ki (Adenosine receptor A3 [10]) | Ki (Adenosine receptor A2a [11]) | inhibition [12] | inhibition [13] | Ki (Adenosine receptor A2b [14]) | Ki (Adenosine receptor A1 [15]) | inhibition [16] | inhibition (Adenosine receptor A2a [17]) | inhibition [18]
1 | Cn1c(=O)c2c(nc3n2CCN(CCc2ccc(OCCN4CCOCC4)cc2)C3)n(C)c1=O | – | 22% | 4% | > 10000 nM | 3% | 11500 nM | > 1000 nM | > 1000 nM | – | – | – | – | – | – | – | – | – | –
2 | CCCCn1c(=O)c2c(nc3n2CCCN3c2ccc(OCCN3CCCCC3)cc2)n(CCCC)c1=O | – | – | 41% | 127 nM | 48% | 1480 nM | > 1000 nM | – | 49% | > 1000 nM | 921 nM | 20% | 65% | > 1000 nM | 713 nM | 42% | 53% | 9%
3 | CCCn1c(=O)c2c(nc3n2CCCN3c2ccc(OCCN3CCCC3)cc2)n(CCC)c1=O | – | – | 10% | 175 nM | 20% | > 1000 nM | > 1000 nM | > 1000 nM | 28% | > 1000 nM | 2380 nM | 10% | 53% | > 1000 nM | 1990 nM | 22% | 10% | 4%

Now from value to compound:

Row | solubility [1] | inhibition [2] | inhibition [3] | Ki (Adenosine receptor A1 [4]) | inhibition [5] | Ki (Adenosine receptor A2a [6]) | Ki (Adenosine receptor A2b [7]) | Ki (Adenosine receptor A3 [8]) | inhibition [9] | Ki (Adenosine receptor A3 [10]) | Ki (Adenosine receptor A2a [11]) | inhibition [12] | inhibition [13] | Ki (Adenosine receptor A2b [14]) | Ki (Adenosine receptor A1 [15]) | inhibition [16] | inhibition (Adenosine receptor A2a [17]) | inhibition [18] | Compound
4 | 51 µg/mL (≈ 149 µM) | – | – | – | – | – | – | – | – | – | – | – | – | – | – | – | – | – | COc1ccc(N2CCCn3c2nc2c3c(=O)n(C)c(=O)n2C)cc1
5 | 63 µg/mL (≈ 171 µM) | – | – | – | – | – | – | – | – | – | – | – | – | – | – | – | – | – | COc1ccc(CCN2CCCn3c2nc2c3c(=O)n(C)c(=O)n2C)cc1
6 | 255 µg/mL (≈ 528 µM) | – | 40% | 56 nM | 38% | 1050 nM | > 1000 nM | > 1000 nM | 47% | > 1000 nM | 1030 nM | 15% | 72% | > 1000 nM | 539 nM | 43% | 52% | 9% | CCCCn1c(=O)c2c(nc3n2CCCN3c2ccc(OCCN(C)C)cc2)n(CCCC)c1=O

Source: ChEMBL document CHEMBL3826885, “Similarities and differences in affinity and binding modes of tricyclic pyrimido- and pyrazinoxanthines at human and rat adenosine receptors” (Bioorg Med Chem, 2016)
